# Screening data (PubChem BioAssay)
# HDAC3 inhib – inhibitors of human histone deacetylase 3; O15379; recombinant HDAC3, fluorogenic peptide/trypsin coupled, fluorescence; inhibition, % at 8.3 µM; 320,000 tested, 0.15% active; AID 2718; in the data active = inhibition above about 26%, passing the limit was not always enough
# Target sequence (O15379 whole entry, looked up): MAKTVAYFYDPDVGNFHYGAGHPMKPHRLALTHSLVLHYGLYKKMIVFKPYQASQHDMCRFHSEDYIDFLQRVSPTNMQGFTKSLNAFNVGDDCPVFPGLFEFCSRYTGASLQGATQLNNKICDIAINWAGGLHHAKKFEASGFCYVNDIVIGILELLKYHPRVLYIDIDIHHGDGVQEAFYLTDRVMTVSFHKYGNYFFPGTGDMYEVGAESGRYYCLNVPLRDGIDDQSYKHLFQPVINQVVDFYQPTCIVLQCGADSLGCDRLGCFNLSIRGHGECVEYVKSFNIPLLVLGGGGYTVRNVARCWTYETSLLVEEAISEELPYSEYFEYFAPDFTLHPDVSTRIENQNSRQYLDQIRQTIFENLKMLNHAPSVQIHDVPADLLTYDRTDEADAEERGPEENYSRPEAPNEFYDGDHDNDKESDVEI
# Efflux pump inh – antifungal efflux pump inhibition, Nile Red retention; 330,000 tested, 0.44% active; inhibition, % at 10 µM; S. cerevisiae Candida pump triplex;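 active = plate passing quality check with inhibition over a set limit, or well fluorescence over plate mean plus 4 SD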;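 note: Nile Red retained in pooled yeast measured as flow cytometry median fluorescence; 0% = buffer negative control and 100% = Enniatin B positive control; higher means more Nile Red kept so more efflux inhibition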
# IDE inh – cellular human IDE inhibition. 320,000 tested, 0.41% active. P14735. HEK cells, FAbetaB cleavage, fluorescence polarization. AID 434962. inhibition, % at 5.59 µM;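 active = percent inhibition above the average of all tested compounds plus 3 SD, set per screening campaign, cut at about 16% in these data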;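 note: IDE supplied by intact live HEK cells; FP after avidin binding of uncleaved biotin substrate so inhibition keeps polarization high; 0% = DMSO wells and 100% = 60 µM reference IDE inhibitor Ii1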
# IDE cell activ – IDE (human) activation, cell-based; HEK cells, FAbeta-B cleavage, fluorescence polarization; 0% vehicle, 100% cell-free pure enzyme wells; AID 493087; P14735; activation, % at 5.96 µM; 340,000 tested, 0.073% active;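 active = activation above the mean of all tested compounds plus 3 SD, set per screening campaign, cut at about 17% in these data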
# CR mimetic SO – yeast age-related superoxide inhibition as caloric restriction mimetic | S. cerevisiae aged cells, superoxide DHE fluorescence; active compounds read low | superoxide response (% of plate mean), % at 10 µM | 330,000 tested, 0.18% active | AID 2690;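 active = superoxide response under a set limit, about three screen SD below normal, cut at about 65% in these data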;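 note: yeast aged for seven days with compound at 30 °C before DHE staining; 100% = average MFI of all compound-treated wells on the plate with controls excluded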
# TbMetRS inhib – Trypanosoma brucei MetRS inhibition; purified T. brucei MetRS, ATP depletion, Kinase-Glo luminescence; inhibition, % at 11.9 µM; 360,000 tested, 0.4% active; AID 624268;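 active = inhibition above a per-plate cutoff of the control wells' mean inhibition plus 3 SD, cut at about 5.5% in these data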;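 note: 0% = DMSO wells median and 100% = median of wells with control inhibitor compound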
#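 Dosing: 11.9 µM compound single dose, 0.9% DMSO; Assay system: purified T. brucei MetRS enzyme; Measured by: Kinase-Glo luciferase luminescence reporting remaining unconsumed ATP; Schedule: 15 min plus 2 h at 25 °C.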
# IDE inh confirm – cellular human IDE inhibition, confirmation; inhibition, % at 5.59 µM; 1,200 tested, 51% active; HEK cells, FAbetaB cleavage, fluorescence polarization; shares compounds with IDE inh;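 active = mean inhibition across triplicate wells above the cutoff set by the earlier primary insulin-degrading enzyme screen, cut at about 16% in these data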;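 note: 0% = DMSO wells and 100% = 60 µM reference IDE inhibitor Ii1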
# HEK cytotox – HEK cell cytotoxicity, counter-screen for IDE inhibitors | shares compounds with IDE inh | HEK293 cytotoxicity, ATP luminescence | inhibition, % at 5.59 µM | 1,200 tested, 28% active; in the data active = inhibition above about 22%;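 note: 0% = vehicle wells and 100% = reference cytotoxic drug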
# An asterisk follows results filed as active; nt = no result shown. This is a sample that favours compounds with a hit; in the whole collection about 1.4% have one here.
SMILES,HDAC3 inhib,Efflux pump inh,IDE inh,IDE cell activ,CR mimetic SO,TbMetRS inhib,IDE inh confirm,HEK cytotox
CC1(C(=O)Nc2ccccc2)Cc2c(-c3cccc(C(F)(F)F)c3)ccnc2O1 (stereo unspecified),nt,nt,nt,nt,nt,0,nt,nt
CCNC(=O)C1CCCN(Cc2cc(-c3ccccc3)on2)CC1 (stereo unspecified),nt,nt,nt,nt,nt,0,nt,nt
C#CCOc1ccc(C2C3=C(CCCC3=O)N(CC(=O)O)C3=C2C(=O)CCC3)cc1Br,-38,0,0,2,106,3,nt,nt
CCN(CC(=O)Nc1ccccc1C(F)(F)F)C(=O)CN1C(=O)NC(C)(c2ccccc2)C1=O (stereo unspecified),1,0,1,5,93,0,nt,nt
Cc1cccc2[nH]c3c(N4CCN(C(=O)c5ccco5)CC4)ncnc3c12,-9,0,30*,-20,127,-1,12,9
CCOC(=O)C1=CC[C@@H](c2cccc(C)c2)N(S(=O)(=O)c2ccc(C)cc2)[C@H]1C(=O)OCC,14,0,16*,-4,88,0,13,12
CC[n+]1c(C)sc2c3ccsc3ccc21,14,0,42*,-21,91,0,10,2
CC(C)c1ccc(NC(=O)CSc2nnc(-c3ccccn3)n2C)cc1,-5,0,19*,-18,95,0,11,4
O=C(Cc1ccccc1)Nn1c(O)c(/C=C2\C=Nc3ccccc32)sc1=S,8,0,62*,-63,107,2,43*,11
Cc1nn(Cc2cccc(F)c2)c(C)c1NC(=O)c1ccc(COc2ccccc2Cl)cc1,3,1,25*,-35,92,0,13,55*
CCOc1cc(N2CCOCC2)c(OCC)cc1NC(=O)COC(=O)c1ccccc1OC(F)F,nt,nt,nt,1,nt,0,nt,nt
CC(C)(C)C(=O)COC(=O)c1ccc(N)c([N+](=O)[O-])c1,2,0,0,4,86,0,nt,nt
CC(=O)Cc1cc(O)c2ccccc2c1OC(=O)c1ccccc1,3,0,43*,-6,119,0,37*,14
CCn1cc(CNC(=O)c2cc(Cl)ccc2OC)c(C)n1,2,0,3,11,94,0,nt,nt
COc1ccc(-c2nnnn2C)cc1S(=O)(=O)Nc1ccc(C)cc1C,0,0,-2,-1,89,0,nt,nt
CCOCCCNc1nc2c(C)cccn2c(=O)c1/C=C1\SC(=S)N(C(C)CC)C1=O (stereo unspecified),11,0,17*,-4,107,-1,80*,9
O=C(NCCCCNC(=O)c1ccc(Br)s1)c1ccc(Br)s1,3,0,3,3,87,3,nt,nt
CC(=O)Nc1cccc(NC(=O)CSc2ccc(-c3ccccn3)nn2)c1,17,0,2,4,115,-1,nt,nt
CN(C)S(=O)(=O)c1cccc(NC(=O)CCc2nc3sc4c(c3c(=O)[nH]2)CCCC4)c1,5,0,22*,-17,98,0,14,25*
CCN(CC)c1ccc(/C=C2/C(=O)c3ccc(C(=O)O)cc3C2=O)cc1,6,2,138*,-71,94,-1,26*,16
COC(=O)c1cc(NC(=O)CSc2nnc(CN3CCOCC3)n2C)ccc1Cl,10,0,21*,-24,113,0,12,17
CN(C)c1ccc(N=Cc2nc(-c3ccccc3)oc2OC(=O)c2cccc(Cl)c2)cc1,1,1,1,1,96,-1,nt,nt
CC1CCN(c2c(NCc3ccc(C(=O)N4c5ccccc5CC4C)cc3)c(=O)c2=O)CC1 (stereo unspecified),3,0,38*,-46,97,0,32*,16
O=c1c2ccccc2sn1-c1ccccc1,49*,0,64*,-20,105,-1,32*,98*
Nc1c(C(=O)NCCc2ccccc2)sc2nc(N3CCOCC3)c3c(c12)CCCC3,15,0,17*,-18,115,1,0,29*
